According to ChEMBL document CHEMBL4257483, “Design, synthesis and bioactivities of phenithionate analogues or derivatives for anti-schistosomiasis” (Medchemcomm, 2018):
≈ marks a conversion by molar mass, not a printed value. Calls of active or inactive are those of the source. The calls are words filed in the database; no cut-off is given here.

What was measured:
[1] = Lipid/water partition coefficient, log P of the compound; assay type: physicochemical
Schistosoma japonicum [2] = experiment: Antischistosomal activity against Schistosoma japonicum larva derived from infected mouse assessed as reduction in larva viability after 72 hrs; assay type: functional, organism-based
In short: (§1)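 Worms perfused with cold heparinised HBSS from mice infected percutaneously with S. japonicum cercariae: larvae at 15 days post-infection (260–280 cercariae), adults at 35 days (120–140 cercariae). Five male and female worms per well in 10% calf serum RPMI 1640 with penicillin, streptomycin and amphotericin B. Preincubated 4 h at 37 °C, 5% CO2, then compounds added and viability recorded over 72 h. IC50 taken at 50% survival. DMSO blank.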

[3] = Dissociation constant, pKa of the compound; assay type: physicochemical
Schistosoma japonicum [4] = experiment: Antischistosomal activity against Schistosoma japonicum imago derived from infected mouse assessed as reduction in imago viability after 72 hrs; assay type: functional, organism-based; in short: as §1
Schistosoma haematobium = experiment: Antischistosomal activity against Schistosoma haematobium imago derived from infected mouse at 20 ug/ml after 72 hrs; assay type: functional, organism-based
Schistosoma japonicum [5] = experiment: Antischistosomal activity against Schistosoma japonicum infected in mouse at 25 mg/kg/day, po treated for 5 days measured after day 4 post last dose by ELISA; assay type: functional, organism-based
In short: (§2)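 Male mice (20–22 g) infected via abdominal skin with 120–140 S. japonicum cercariae. From day 35 post-infection, dosed orally once daily for 5 days. Venous blood then clotted and centrifuged 15 min at 3500 rpm. Serum tested by triple dot ELISA and scored by spot colour: brown +++, yellow ++, slight yellow +, colourless –. DMSO blank.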

Schistosoma mansoni = experiment: Antischistosomal activity against Schistosoma mansoni imago derived from infected mouse at 20 ug/ml after 72 hrs; assay type: functional, organism-based
Schistosoma japonicum [6] = experiment: Antischistosomal activity against Schistosoma japonicum infected in mouse at 50 mg/kg/day, po treated for 5 days measured after day 5 post last dose by ELISA; assay type: functional, organism-based; in short: as §2
Schistosoma japonicum [7] = experiment: Antischistosomal activity against Schistosoma japonicum infected in mouse at 50 mg/kg/day, po treated for 5 days measured after day 6 post last dose by ELISA; assay type: functional, organism-based; in short: as §2
Schistosoma japonicum [8] = experiment: Antischistosomal activity against Schistosoma japonicum infected in mouse at 50 mg/kg/day, po treated for 5 days measured after day 4 post last dose by ELISA; assay type: functional, organism-based; in short: as §2
Schistosoma japonicum [9] = experiment: Antischistosomal activity against Schistosoma japonicum infected in mouse at 25 mg/kg/day, po treated for 5 days measured after day 2 post last dose by ELISA; assay type: functional, organism-based; in short: as §2
Schistosoma japonicum [10] = experiment: Antischistosomal activity against Schistosoma japonicum infected in mouse at 50 mg/kg/day, po treated for 5 days measured after day 9 post last dose by ELISA; assay type: functional, organism-based; in short: as §2
Schistosoma japonicum [11] = experiment: Antischistosomal activity against Schistosoma japonicum infected in mouse at 25 mg/kg/day, po treated for 5 days measured after day 8 post last dose by ELISA; assay type: functional, organism-based; in short: as §2
Schistosoma japonicum [12] = experiment: Antischistosomal activity against Schistosoma japonicum infected in mouse at 25 mg/kg/day, po treated for 5 days measured after day 3 post last dose by ELISA; assay type: functional, organism-based; in short: as §2
Schistosoma japonicum [13] = experiment: Antischistosomal activity against Schistosoma japonicum infected in mouse at 50 mg/kg/day, po treated for 5 days measured after day 1 post last dose by ELISA; assay type: functional, organism-based; in short: as §2
Schistosoma japonicum [14] = experiment: Antischistosomal activity against Schistosoma japonicum infected in mouse at 25 mg/kg/day, po treated for 5 days measured after day 9 post last dose by ELISA; assay type: functional, organism-based; in short: as §2
Schistosoma japonicum [15] = experiment: Antischistosomal activity against Schistosoma japonicum infected in mouse at 25 mg/kg/day, po treated for 5 days measured after day 7 post last dose by ELISA; assay type: functional, organism-based; in short: as §2
Schistosoma japonicum [16] = experiment: Antischistosomal activity against Schistosoma japonicum infected in mouse at 25 mg/kg/day, po treated for 5 days measured after day 5 post last dose by ELISA; assay type: functional, organism-based; in short: as §2
Schistosoma japonicum [17] = experiment: Antischistosomal activity against Schistosoma japonicum infected in mouse at 50 mg/kg/day, po treated for 5 days measured after day 8 post last dose by ELISA; assay type: functional, organism-based; in short: as §2
Schistosoma japonicum [18] = experiment: Antischistosomal activity against Schistosoma japonicum infected in mouse at 25 mg/kg/day, po treated for 5 days measured after day 1 post last dose by ELISA; assay type: functional, organism-based; in short: as §2
Schistosoma japonicum [19] = experiment: Antischistosomal activity against Schistosoma japonicum infected in mouse at 50 mg/kg/day, po treated for 5 days measured after day 2 post last dose by ELISA; assay type: functional, organism-based; in short: as §2
Schistosoma japonicum [20] = experiment: Antischistosomal activity against Schistosoma japonicum infected in mouse at 50 mg/kg/day, po treated for 5 days measured after day 3 post last dose by ELISA; assay type: functional, organism-based; in short: as §2
Schistosoma japonicum [21] = experiment: Antischistosomal activity against Schistosoma japonicum imago derived from infected mouse at 20 ug/ml after 72 hrs; assay type: functional, organism-based; in short: as §1
Schistosoma japonicum [22] = experiment: Antischistosomal activity against Schistosoma japonicum infected in mouse at 25 mg/kg/day, po treated for 5 days measured after day 6 post last dose by ELISA; assay type: functional, organism-based; in short: as §2
[23] = Acute toxicity in po dosed mouse infected with Schistosoma japonicum treated for 5 days; assay type: organism-based; settings: in vivo
Schistosoma japonicum [24] = experiment: Antischistosomal activity against Schistosoma japonicum infected in mouse at 50 mg/kg/day, po treated for 5 days measured after day 7 post last dose by ELISA; assay type: functional, organism-based; in short: as §2

SMILES	logP [1]	IC50 (Schistosoma japonicum [2])	pKa [3]	IC50 (Schistosoma japonicum [4])	Activity (Schistosoma japonicum [5])	Activity (Schistosoma japonicum [9])	Activity (Schistosoma japonicum [11])	Activity (Schistosoma japonicum [12])	Activity (Schistosoma japonicum [13])	Activity (Schistosoma japonicum [14])	Activity (Schistosoma japonicum [15])	Activity (Schistosoma japonicum [16])	Activity (Schistosoma japonicum [18])	Activity (Schistosoma japonicum [22])	LD50 at 120 h [23]	further results
CC(=O)Nc1ccc(OC(=S)Nc2ccc(Sc3ccc(C(Cl)(Cl)Cl)cc3)cc2)cc1	6.71	23.5 µg/mL (≈ 46 µM)	9.01	40.4 µg/mL (≈ 78.9 µM)	–	–	–	–	–	–	–	–	–	–	–	–
CC(=O)Nc1ccc(OC(=S)Nc2ccc(Nc3ccc(C(F)(F)F)cc3)cc2)cc1	5.32	11.2 µg/mL (≈ 25.1 µM)	9.05	20 µg/mL (≈ 44.9 µM)	–	–	–	–	–	–	–	–	–	–	–	–
CC(=O)Nc1ccc(OC(=S)Nc2ccc(Sc3ccc([N+](=O)[O-])cc3)cc2)cc1	5.06	16.7 µg/mL (≈ 37.9 µM)	8.99	31.2 µg/mL (≈ 71 µM)	–	–	–	–	–	–	–	–	–	–	–	–
CC(=O)Nc1ccc(OC(=S)Nc2ccc(Nc3ccc(C(Cl)(Cl)Cl)cc3)cc2)cc1	6.07	11.6 µg/mL (≈ 23.4 µM)	9.01	20.1 µg/mL (≈ 40.6 µM)	–	–	–	–	–	–	–	–	–	–	–	–
O=[N+]([O-])c1ccc(Oc2ccc(NC(=S)Oc3ccc(O)cc3)cc2)cc1	5.01	6.38 µg/mL (≈ 16.7 µM)	9.23	8.02 µg/mL (≈ 21 µM)	Active	Active	inactive	Active	Active	inactive	Active	Active	Active	Active	275 mg/kg	Activity (Schistosoma haematobium): inactive; Activity (Schistosoma mansoni): inactive; Activity (Schistosoma japonicum [6]): Active; Activity (Schistosoma japonicum [7]): inactive; Activity (Schistosoma japonicum [8]): Active; Activity (Schistosoma japonicum [10]): inactive; Activity (Schistosoma japonicum [17]): inactive; Activity (Schistosoma japonicum [19]): Active; Activity (Schistosoma japonicum [20]): Active; Activity (Schistosoma japonicum [21]): Active; Activity (Schistosoma japonicum [24]): inactive
O=C(C1CCCCC1)N1CC(=O)N2CCc3ccccc3C2C1 (configuration not stated) [PRAZIQUANTEL]	–	6.33 µg/mL (≈ 20.3 µM)	–	7.98 µg/mL (≈ 25.5 µM)	Active	Active	inactive	Active	Active	inactive	inactive	Active	Active	Active	> 500 mg/kg	Activity (Schistosoma japonicum [6]): Active; Activity (Schistosoma japonicum [7]): Active; Activity (Schistosoma japonicum [8]): Active; Activity (Schistosoma japonicum [10]): inactive; Activity (Schistosoma japonicum [17]): inactive; Activity (Schistosoma japonicum [19]): Active; Activity (Schistosoma japonicum [20]): Active; Activity (Schistosoma japonicum [24]): inactive
O=[N+]([O-])c1ccc(Nc2ccc(NC(=S)Oc3ccc(O)cc3)cc2)cc1	4.54	6.42 µg/mL (≈ 16.8 µM)	9.22	8.05 µg/mL (≈ 21.1 µM)	Active	Active	inactive	Active	Active	inactive	Active	Active	Active	Active	280 mg/kg	Activity (Schistosoma haematobium): inactive; Activity (Schistosoma mansoni): inactive; Activity (Schistosoma japonicum [6]): Active; Activity (Schistosoma japonicum [7]): inactive; Activity (Schistosoma japonicum [8]): Active; Activity (Schistosoma japonicum [10]): inactive; Activity (Schistosoma japonicum [17]): inactive; Activity (Schistosoma japonicum [19]): Active; Activity (Schistosoma japonicum [20]): Active; Activity (Schistosoma japonicum [21]): Active; Activity (Schistosoma japonicum [24]): inactive
Oc1ccc(OC(=S)Nc2ccc(Sc3ccc(C(Cl)(Cl)Cl)cc3)cc2)cc1	7.43	21.1 µg/mL (≈ 44.8 µM)	9.22	37.3 µg/mL (≈ 79.2 µM)	–	–	–	–	–	–	–	–	–	–	–	–
CC(=O)Nc1ccc(OC(=S)Nc2ccc(Sc3ccc(C(F)(F)F)cc3)cc2)cc1	5.96	19 µg/mL (≈ 41.1 µM)	9.02	33.7 µg/mL (≈ 72.8 µM)	–	–	–	–	–	–	–	–	–	–	–	–
O=[N+]([O-])c1ccc(Sc2ccc(NC(=S)Oc3ccc(O)cc3)cc2)cc1	5.25	15.7 µg/mL (≈ 39.3 µM)	9.21	30.5 µg/mL (≈ 76.6 µM)	–	–	–	–	–	–	–	–	–	–	–	–
Oc1ccc(OC(=S)Nc2ccc(Nc3ccc(C(Cl)(Cl)Cl)cc3)cc2)cc1	6.79	7.35 µg/mL (≈ 16.2 µM)	9.23	12.4 µg/mL (≈ 27.3 µM)	Active	Active	Active	Active	inactive	Active	Active	–	Active	Active	> 500 mg/kg	Activity (Schistosoma haematobium): inactive; Activity (Schistosoma mansoni): inactive; Activity (Schistosoma japonicum [21]): Active
Oc1ccc(OC(=S)Nc2ccc(Sc3ccc(C(F)(F)F)cc3)cc2)cc1	6.66	16.6 µg/mL (≈ 39.3 µM)	9.22	31.9 µg/mL (≈ 75.6 µM)	–	–	–	–	–	–	–	–	–	–	–	–
CC(=O)Nc1ccc(OC(=S)Nc2ccc(Nc3ccc([N+](=O)[O-])cc3)cc2)cc1	4.32	8.22 µg/mL (≈ 19.5 µM)	9.04	15.2 µg/mL (≈ 36 µM)	–	–	–	–	–	–	–	–	–	–	–	–
CC(=O)Nc1ccc(OC(=S)Nc2ccc(Oc3ccc(C(F)(F)F)cc3)cc2)cc1	5.41	10.4 µg/mL (≈ 23.2 µM)	9.03	17.3 µg/mL (≈ 38.7 µM)	–	–	–	–	–	–	–	–	–	–	–	–
Oc1ccc(OC(=S)Nc2ccc(Oc3ccc(C(F)(F)F)cc3)cc2)cc1	6.11	5.21 µg/mL (≈ 12.9 µM)	9.23	6.35 µg/mL (≈ 15.7 µM)	Active	Active	inactive	Active	Active	inactive	inactive	Active	Active	inactive	> 500 mg/kg	Activity (Schistosoma haematobium): inactive; Activity (Schistosoma mansoni): inactive; Activity (Schistosoma japonicum [6]): inactive; Activity (Schistosoma japonicum [7]): inactive; Activity (Schistosoma japonicum [8]): inactive; Activity (Schistosoma japonicum [10]): inactive; Activity (Schistosoma japonicum [17]): inactive; Activity (Schistosoma japonicum [19]): Active; Activity (Schistosoma japonicum [20]): Active; Activity (Schistosoma japonicum [21]): Active; Activity (Schistosoma japonicum [24]): inactive
CC(=O)Nc1ccc(OC(=S)Nc2ccc(Oc3ccc([N+](=O)[O-])cc3)cc2)cc1	4.81	8.24 µg/mL (≈ 19.5 µM)	9.04	14.1 µg/mL (≈ 33.3 µM)	–	–	–	–	–	–	–	–	–	–	–	–
CC(=O)Nc1ccc(OC(=S)Nc2ccc(Oc3ccc(C(Cl)(Cl)Cl)cc3)cc2)cc1	6.16	10.2 µg/mL (≈ 20.6 µM)	9.02	18.3 µg/mL (≈ 36.9 µM)	–	–	–	–	–	–	–	–	–	–	–	–
O=[N+]([O-])c1ccc(Nc2ccc(NC(=S)Oc3ccccc3)cc2)cc1	–	6.53 µg/mL (≈ 17.9 µM)	–	8.21 µg/mL (≈ 22.5 µM)	Active	Active	Active	Active	Active	Active	Active	Active	Active	Active	310 mg/kg	–
Oc1ccc(OC(=S)Nc2ccc(Oc3ccc(C(Cl)(Cl)Cl)cc3)cc2)cc1	6.84	7.98 µg/mL (≈ 17.5 µM)	9.24	13.5 µg/mL (≈ 29.8 µM)	Active	Active	inactive	Active	Active	inactive	inactive	Active	Active	Active	> 500 mg/kg	Activity (Schistosoma haematobium): inactive; Activity (Schistosoma mansoni): inactive; Activity (Schistosoma japonicum [7]): Active; Activity (Schistosoma japonicum [8]): Active; Activity (Schistosoma japonicum [10]): Active; Activity (Schistosoma japonicum [17]): Active; Activity (Schistosoma japonicum [19]): Active; Activity (Schistosoma japonicum [20]): Active; Activity (Schistosoma japonicum [21]): Active; Activity (Schistosoma japonicum [24]): Active
